Experiments:
[1] = Drug uptake in human HNT1 cells at 3.2 uM incubated for 30 mins in DMEM media with 10% FBS followed by […] in compound-free medium by inverted fluorescence microscopic analysis; format: ADME, cell-based; details: hnt1, 0.5 h, in the assay text read “in serum-free medium” for “in DMEM media with 10% FBS”
How it was run: (§1)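 Confluent HNT1 cultures (passage 116) given 3.2 μM PS for 30 min in serum-free medium, then 5 h in serum-containing medium with PS, then 15 h chase in serum medium without PS. Fluorescence recorded at 100X with varied camera exposures and quantified digitally; pixel signal normalized to time and cell number.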

FaDu [2] = test: Photosensitizing activity in human FaDu cells assessed as reduction in cell viability pretreated with compound for 24 hrs followed by light irradiation at 1 J/cm2 and measured after 48 hrs by MTT assay; format: functional, cell-based; details: light or radiation study
How it was run: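 Cells seeded at 0.01–0.05 x 10⁶ cells/ml; PS added 24 h after plating, top dose 1600 nM with 2-fold serial dilutions. Plates given 0 or 1 J/cm² light. MTT added 48 h later, formazan dissolved in DMSO, absorbance at 570 nm; IC50 from curve fitting.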

UMUC3 [3] = test: Photosensitizing activity in human UMUC3 cells assessed as reduction in cell viability pretreated with compound for 24 hrs followed by light irradiation at 1 J/cm2 and measured after 48 hrs by MTT assay; format: functional, cell-based; details: UMUC3, light or radiation study
How it was run: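 Cells plated 0.01x10⁶ to 0.05x10⁶ cells/ml and allowed to adhere 24 h before photosensitizer was added, top dose 1600 nM with 2-fold serial dilutions. Plates received no light (0 J/cm²) or 1 J/cm² at 565 mW, 15 cm spot. After 48 h, MTT added for 3 h, formazan solubilized in DMSO and read at 570 nm; IC₅₀ fitted from dose-response.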

[4] = Drug uptake in tumor of SCID mouse xenografted with human UMUC3 cells at 0.47 micromol/kg, iv pretreated with compound followed by light irradiation at a dose of 135 J/cm2 and 75 mW/cm2 measured after 24 hrs by IVIS analysis; format: ADME, organism-based, Neoplasm; details: in vivo, dose 0.47 µmol/kg
How it was run: (§2)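 Female SCID mice with UMUC3 flank/shoulder tumors, 3 per group. PS in 1% Tween80/5% dextrose given iv at 0.47, 0.25 or 0.125 μmol/kg. Whole-body fluorescence imaging by IVIS at several times after injection; average radiant efficiency measured in tumor, liver and skin.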

FaDu [5] = test: Photodynamic antitumor activity against human FaDu cels xenografted in SCID mouse assessed as cure rate at 0.47 micromol/kg, iv pretreated with compound followed by light irradiation at a dose of 135 J/cm2 and 75 mW/cm2 and measured at 24 hrs post dose relative to control; format: functional; details: dose 0.47 µmol/kg
How it was run: (§3)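 FaDu-bearing female SCID mice (5 per group per experiment) given iv PS at 0.47, 0.25 or 0.125 μmol/kg in Tween80/dextrose. Tumors irradiated 24 h post-injection at 665 nm, 135 J/cm², 75 mW/cm². Tumor growth measured daily for 60 days, with euthanasia above 400 mm³. Cure taken as tumor-free at day 60; survival analysed by log-rank test.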

[6] = Drug uptake in liver of SCID mouse xenografted with FaDu cells at 0.47 micromol/kg, iv pretreated with compound followed by light irradiation at a dose of 135 J/cm2 and 75 mW/cm2 and measured at 24 hrs by IVIS analysis; format: ADME, organism-based; details: in vivo, dose 0.47 µmol/kg
How it was run: (§4)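 Female SCID mice bearing FaDu tumors 4–5 mm in diameter, 3 per group. PS in 1% Tween80/5% dextrose given iv at 0.47, 0.25 or 0.125 μmol/kg. IVIS whole-body fluorescence imaged at several time points; average radiant efficiency measured in tumor, liver and skin.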

[7] = Drug uptake in skin of SCID mouse xenografted with FaDu cells at 0.47 micromol/kg, iv pretreated with compound followed by light irradiation at a dose of 135 J/cm2 and 75 mW/cm2 and measured at 24 hrs by IVIS analysis; format: ADME, organism-based, Skin of body; details: in vivo, dose 0.47 µmol/kg; how it was run: as §4
[8] = Drug uptake in human HNT1 cells at 3.2 uM incubated for 30 mins in serum free medium followed by […] in compound-free medium by inverted fluorescence microscopic analysis; format: ADME, cell-based; details: hnt1, 0.5 h; how it was run: as §1
UMUC3 [9] = test: Photodynamic antitumor activity against human UMUC3 cells xenografted in SCID mouse assessed as tumor retention at 0.47 micromol/kg, iv pretreated with compound followed by light irradiation at a dose of 135 J/cm2 and 75 mW/cm2 measured at day 30 post dose relative to control; format: functional; details: dose 0.47 µmol/kg; time 30 day
How it was run: (§5)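 UMUC3-bearing female SCID mice given iv PS in 1% Tween80/5% dextrose. Mice restrained and tumors irradiated at 665 nm, 135 J/cm² over 30 min at 75 mW/cm², at the time of maximal tumor uptake. Tumor regrowth measured daily for 60 days; mice euthanized above 400 mm³. Cure plotted as survival curves and compared by log-rank (Mantel-Cox) test.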

[10] = Drug uptake in tumor of SCID mouse xenografted with FaDu cells at 0.47 micromol/kg, iv pretreated with compound followed by light irradiation at a dose of 135 J/cm2 and 75 mW/cm2 and measured at 24 hrs by IVIS analysis; format: ADME, organism-based, Neoplasm; details: in vivo, dose 0.47 µmol/kg; how it was run: as §4
[11] = Drug uptake in liver of SCID mouse xenografted with human UMUC3 cells at 0.47 micromol/kg, iv pretreated with compound followed by light irradiation at a dose of 135 J/cm2 and 75 mW/cm2 measured after 2 to 24 hrs by IVIS analysis; format: ADME, organism-based; details: in vivo, time 2-24 hrs, dose 0.47 µmol/kg; how it was run: as §2
[12] = Drug uptake in skin of SCID mouse xenografted with human UMUC3 cells at 0.47 micromol/kg, iv pretreated with compound followed by light irradiation at a dose of 135 J/cm2 and 75 mW/cm2 measured after 2 to 24 hrs by IVIS analysis; format: ADME, organism-based, Skin of body; details: in vivo, time 2-24 hrs, dose 0.47 µmol/kg; how it was run: as §2
[13] = Drug uptake in tumor of SCID mouse xenografted with human UMUC3 cells at 0.47 micromol/kg, iv pretreated with compound followed by light irradiation at a dose of 135 J/cm2 and 75 mW/cm2 measured after 2 to 24 hrs by IVIS analysis; format: ADME, organism-based, Neoplasm; details: in vivo, time 2-24 hrs, dose 0.47 µmol/kg; how it was run: as §2
[14] = Drug uptake in human FaDu clone 49 cells assessed as increase in drug retention at 1.6 uM in RPMI medium with 10% FBS followed by 48 hrs chase period by inverted fluorescence microscopic analysis
[15] = Drug uptake in human CFSE-stained HN-121 cells assessed as increase in drug retention at 1.6 uM in medium with 10% FBS followed by 48 hrs chase period by inverted fluorescence microscopic analysis; format: ADME, cell-based; details: hn-121, 48 h
[16] = Drug uptake in liver of SCID mouse xenografted with human UMUC3 cells at 0.47 micromol/kg, iv pretreated with compound followed by light irradiation at a dose of 135 J/cm2 and 75 mW/cm2 measured at 24 hrs by IVIS analysis; format: ADME, organism-based; details: in vivo, dose 0.47 µmol/kg; how it was run: as §2
[17] = Drug uptake in skin of SCID mouse xenografted with human UMUC3 cells at 0.47 micromol/kg, iv pretreated with compound followed by light irradiation at a dose of 135 J/cm2 and 75 mW/cm2 measured at 24 hrs by IVIS analysis; format: ADME, organism-based, Skin of body; details: in vivo, dose 0.47 µmol/kg; how it was run: as §2
[18] = Drug uptake in tumor of SCID mouse xenografted with FaDu cells assessed as fold increase at 0.47 micromol/kg, iv pretreated with compound followed by light irradiation at a dose of 135 J/cm2 and 75 mW/cm2 and measured at 24 hrs by IVIS analysis; format: ADME, organism-based, Neoplasm; details: in vivo, dose 0.47 µmol/kg; how it was run: as §4
FaDu [19] = test: Photodynamic antitumor activity against human FaDu cells xenografted in SCID mouse assessed as cure rate at 0.47 micromol/kg, iv pretreated with compound followed by light irradiation at a dose of 135 J/cm2 and 75 mW/cm2 measured at 24 hrs relative to control; format: functional; details: dose 0.47 µmol/kg; how it was run: as §3
[20] = Drug uptake in tumor of SCID mouse xenografted with human UMUC3 cells assessed as drug accumulation by measuring fold decrease to that of liver at 0.47 micromol/kg, iv followed by light irradiation at 665 nm at a dose of 135 J/cm2 and 75 mW/cm2 and measured after 24 hrs by IVIS analysis; format: ADME, organism-based, Neoplasm; details: in vivo; how it was run: as §2
[21] = Drug uptake in tumor of SCID mouse xenografted with FaDu cells at 0.47 micromol/kg, iv pretreated with compound followed by light irradiation at a dose of 135 J/cm2 and 75 mW/cm2 and measured at 6 hrs by IVIS analysis; format: ADME, organism-based, Neoplasm; details: in vivo, dose 0.47 µmol/kg; how it was run: as §4
[22] = Drug uptake in human HN-166 cells assessed as increase in drug retention retention at 3 uM in medium with 10% FBS incubated for 5 hrs followed by 40 hrs chase period by inverted fluorescence microscopic analysis; format: ADME, cell-based; details: hn-166, 5 h
How it was run: (§6)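 Five-day co-cultures of HN-143 tumor epithelial cells and HN-166 tumor fibroblasts, both primary head & neck tumor cultures grown on collagen-1 under selective media. PS in 10% FBS medium for 5 h, then 40 h chase without PS. Phase-contrast and fluorescence images taken at 100X with 500 ms exposure; signal normalized to recording time and cell number.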

[23] = Drug uptake in human HN-143 cells assessed as increase in drug retention retention at 3 uM in medium with 10% FBS incubated for 5 hrs followed by 40 hrs chase period by inverted fluorescence microscopic analysis; format: ADME, cell-based; details: hn-143, 5 h; how it was run: as §6
UMUC3 [24] = test: Photodynamic antitumor activity against human UMUC3 cels xenografted in SCID mouse assessed as cure rate at 0.47 micromol/kg, iv pretreated with compound followed by light irradiation at a dose of 135 J/cm2 and 75 mW/cm2 and measured after 60 days post dose relative to control; format: functional; details: dose 0.47 µmol/kg; time 60 day; how it was run: as §5
FaDu [25] = test: Photodynamic antitumor activity against human FaDu cels xenografted in SCID mouse assessed as cure rate at 0.47 micromol/kg, iv pretreated with compound followed by light irradiation at a dose of 135 J/cm2 and 75 mW/cm2 and measured after 60 days post dose relative to control; format: functional; details: dose 0.47 µmol/kg; time 60 day; how it was run: as §3
[26] = Drug uptake in tumor of SCID mouse xenografted with FaDu cells assessed as drug accumulation by measuring fold increase to that of liver at 0.47 micromol/kg, iv pretreated with compound followed by light irradiation at a dose of 135 J/cm2 and 75 mW/cm2 and measured after 24 hrs by IVIS analysis; format: ADME, organism-based, Neoplasm; details: in vivo, dose 0.47 µmol/kg; how it was run: as §4

CCCCCCOC(C)c1c(C)c2cc3nc(c4c5[nH]c(cc6nc(cc1[nH]2)C(C)=C6CC)c(C)c5C(=O)C4)[C@@H](CCC(=O)O)[C@@H]3C (some centres not stated) [HPPH]
Drug uptake [1]: Active
IC50 (FaDu [2]): 43.8 nM
IC50 (UMUC3 [3]): 68.4 nM
Drug uptake [4]: Active
Activity (FaDu [5]): 30%
Drug uptake [6]: Active
Drug uptake [7]: Active
Drug uptake [8]: Active
Activity (UMUC3 [9]): 30%
Drug uptake [10]: Active

CCC1=C(C)c2cc3[nH]c(cc4nc(c5c6[nH]c(cc1n2)c(C)c6C(=O)C5)[C@@H](CCC(=O)OC)[C@@H]4C)c(C)c3COCc1cccc(C#Cc2cccc(Nc3ncnc4cc(OCCOC)c(OCCOC)cc34)c2)c1
IC50 (FaDu [2]): 23.3 nM
IC50 (UMUC3 [3]): 76.3 nM
Drug uptake [11]: Active
Drug uptake [12]: Active
Drug uptake [13]: Not Active
Drug uptake [14]: Not Active
Drug uptake [15]: Not Active

CCC1=C(C)c2cc3[nH]c(cc4nc(c5c6[nH]c(cc1n2)c(C)c6C(=O)C5)[C@@H](CCC(=O)OC)[C@@H]4C)c(C)c3C(C)OCc1ccc(C#Cc2cccc(Nc3ncnc4cc(OCCOC)c(OCCOC)cc34)c2)cc1 (some centres not stated)
IC50 (FaDu [2]): 59.6 nM
IC50 (UMUC3 [3]): 20.9 nM
Drug uptake [16]: Active
Drug uptake [4]: Active
Drug uptake [17]: Active
fold change (FC) [18]: 2
Activity (FaDu [19]): 66%
Activity (FaDu [5]): 66%
Drug uptake [6]: Active
Drug uptake [7]: Active
Drug uptake [14]: Active
Drug uptake [15]: Active
Drug uptake [10]: Active

CCCCCCOC(C)c1c(C)c2cc3nc(c4c5[nH]c(cc6nc(cc1[nH]2)C(C)=C6CC)c(C)c5C(=O)C4)[C@@H](CCC(=O)NCCCCn1cc(-c2cccc(Nc4ncnc5cc(OCCOC)c(OCCOC)cc45)c2)nn1)[C@@H]3C (some centres not stated)
fold change (FC) [20]: 2
Drug uptake [21]: Active
IC50 (FaDu [2]): 17.6 nM
IC50 (UMUC3 [3]): 20.2 nM
Drug uptake [22]: Active
Drug uptake [23]: Active
Drug uptake [4]: Active
Drug uptake [14]: Active
Activity (UMUC3 [24]): 20%
Drug uptake [15]: Active
Activity (FaDu [25]): 40%
fold change (FC) [26]: 2

Source: ChEMBL document CHEMBL4732136, “Synthesis, Tumor Specificity, and Photosensitizing Efficacy of Erlotinib-Conjugated Chlorins and Bacteriochlorins: Identification of a Highly Effective Candidate for Photodynamic Therapy of Cancer” (J Med Chem, 2021)
